Assay outcomes as filed in PubChem.
This is a sample that favours compounds with a hit; in the whole collection about 2.8% have one here.
E-selectin induc: E-selectin induction in HUVECs, primary screen, imaging, HUVEC, immunofluorescence imaging, single point; normalized: neutral wells 0, TNF-alpha wells 100; activation, % at 7.58 µM; 260,000 compounds, 0.37% hits; AID 686992, 2013;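 active = mean E-selectin-positive cell signal at least 10% of the positive control, reached in at least 60% of replicates, without over 20% cell loss; inconclusive = no rule given, readout overlaps actives, possibly toxicity-flagged; inactive = the rest, including those meeting only one limit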
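Test system: HUVEC | Signal: Immunofluorescence imaging | Read-out: Percent E-selectin-positive cells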
DENV2 CPE: inhibitors of DENV2 cytopathic effect, primary screen, cell-based, plate reader, single concentration | DENV2-infected cells, cytopathic effect rescue | CPE inhibition, % at 9.99 µM | 350,000 compounds, 1.7% hits | AID 651640, 2012; in the data active = CPE inhibition above about 20%, passing the limit was not always enough; inconclusive = no clear call, values can overlap the other calls; tested in BHK-21 cells;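 also: 0% = median of neutral control wells and 100% = median of positive control wells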
SIRT5 inh: SIRT5 desuccinylase inhibitors, primary screen, biochemical, fluorescence imaging, single point, set 5. Purified SirT5, succinyl-peptide AMC, trypsin-coupled fluorescence. inhibition, % at 15 µM. 330,000 compounds, 1.1% hits. AID 652115, 2013; in the data active = inhibition above about 15%; inconclusive = no clear call, values can overlap the other calls
Target sequence (Q9NXA8 whole entry, looked up): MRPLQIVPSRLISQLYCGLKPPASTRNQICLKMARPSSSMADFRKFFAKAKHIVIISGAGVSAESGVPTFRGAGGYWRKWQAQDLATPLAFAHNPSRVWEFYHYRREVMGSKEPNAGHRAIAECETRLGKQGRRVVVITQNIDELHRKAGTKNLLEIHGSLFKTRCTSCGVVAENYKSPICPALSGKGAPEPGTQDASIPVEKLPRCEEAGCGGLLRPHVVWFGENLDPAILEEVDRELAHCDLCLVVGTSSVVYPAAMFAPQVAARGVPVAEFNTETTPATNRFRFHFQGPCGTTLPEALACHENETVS
Numbers without * were called inactive; ? = inconclusive; · = no result shown; ! = not active in a repeat.

SMILES	E-selectin induc	DENV2 CPE	SIRT5 inh
C[C@@H]1CN([C@@H](C)CO)C(=O)c2cccc(NC(=O)C3CCCCC3)c2O[C@@H]1CN(C)C(=O)NC1CCCCC1	-0.3	32.6*!	2.8
CO[C@H]1CN(C)C(=O)c2cc(NC(C)=O)ccc2OC[C@H](C)N(Cc2cccnc2)C[C@@H]1C	-0.1	·	·
COc1ccc2c3c([nH]c2c1)[C@H](CO)N(Cc1ccccc1F)CC31CCN(C(=O)C2CCC2)CC1	-0.7	11.3	0.4
C[C@H](CO)N1C[C@H](C)[C@@H](CN(C)C(=O)NC2CCCCC2)Oc2cc(/C=C/c3ccccc3)ccc2S1(=O)=O	·	-5.1	-6.9
COc1ccc(S(=O)(=O)Nc2ccc3c(c2)C(=O)N([C@@H](C)CO)C[C@@H](C)[C@@H](CN(C)C(=O)CCCN(C)C)OCCCC[C@H](C)O3)cc1	-0.1	-5.6	-3.2
O=C(C[C@H]1C[C@H]2c3cc(NC(=O)CC4CC4)ccc3O[C@H]2[C@@H](CO)O1)NCc1ccc2c(c1)OCO2	-0.4	?	7.1
C[C@@H]1CN([C@@H](C)CO)C(=O)c2cc(NC(=O)Cn3cnnn3)ccc2O[C@@H]1CN(C)Cc1ccc(Oc2ccccc2)cc1	52.1*	-7.1	2.0
CN1CCC(=O)N([C@H](CSc2ccccc2)c2ccccc2)CC1	0.1	-4.8	·
C[C@H](NC(=O)C[C@@H]1CC[C@H](NC(=O)C2CC2)[C@@H](CO)O1)c1ccccc1	-0.3	-0.4	5.4
C[C@H]1CN([C@@H](C)CO)C(=O)c2ccccc2-c2ccccc2CO[C@@H]1CN(C)C(=O)Nc1ccccc1	-0.1	3.8	2.5
Cc1cn(C2CC(O)C(O)C(CO)O2)c(=O)[nH]c1=O (stereo not drawn)	-0.2	-1.7	·
Cc1noc(C)c1NC(=O)N[C@@H]1CC[C@@H](CCNC(=O)C2CCC2)O[C@H]1CO	0.3	5.2	2.9
C[C@@H]1CN([C@@H](C)CO)C(=O)c2cc(-c3ccc(F)cc3)cnc2O[C@H]1CN(C)C(=O)Cc1ccccn1	-0.6	4.5	-0.3
CC(C)NC(=O)N(C)C[C@H]1Oc2c(cccc2N(C)C)C(=O)N([C@@H](C)CO)C[C@H]1C	2.1	21.8*	1.0
CC(C)CC#Cc1ccc2c(c1)O[C@@H](CN(C)S(=O)(=O)c1cccc(F)c1)[C@H](C)CN([C@H](C)CO)S2(=O)=O	-0.5	-0.8	19.4*
O=C(CN1CCOCC1)N1CC(=O)N2[C@H](CO)[C@@H](c3ccc(/C=C/c4ccccc4)cc3)[C@@H]2C1	-0.6	-1.4	-4.1
CCCc1ccc2oc(C(=O)N(Cc3ccncc3)CC3CCCO3)c(C)c2c1 (stereo not drawn)	·	-6.0	2.6
C[C@H]1CN([C@@H](C)CO)S(=O)(=O)c2ccc(C#CC3CC3)cc2O[C@H]1CN(C)C(=O)Nc1cc(F)ccc1F	-0.9	·	·
Cc1ccc(NC(=O)c2nc(S(=O)(=O)Cc3ccccc3C)ncc2Cl)cc1C	-0.1	-6.6	15.6*
O=C(NCc1nc2ccccc2[nH]1)C1=C[C@@H](c2coc3ccccc3c2=O)C[C@@H](OCCCCO)O1	·	82.4*	-1.1
COc1cccc2c1C(=O)c1c(O)c3c(c(O)c1C2=O)CC(O)(C(C)=O)CC3OC1CC(O)C(O)C(C)O1 (stereo not drawn)	1.5	2.5	·
C[C@H](CO)N1C[C@H](C)[C@@H](CN(C)C)Oc2ncc(C#CC3CCCCC3)cc2C1=O	0.4	·	·
C[C@H](CO)N1C[C@H](C)[C@@H](CN(C)Cc2ccc(C(=O)O)cc2)Oc2ccc(NS(=O)(=O)c3ccc(Cl)cc3)cc2CC1=O	0.0	1.3	-12.1
Cc1cc2nc(-c3cccc(Cl)c3)c(CC3CCCCC3)n2c(C)c1Br	0.0	98.4*	0.1
COc1cc(NC(C)=O)c2ncccc2c1Br	1.3	89.1*	-0.3
SMILES	E-selectin induc	DENV2 CPE	SIRT5 inh
CCCCCCCNC(=O)C1(CC2CC(c3ccccc3)=NO2)CCN(C(=O)c2ccccc2)CC1 (stereo not drawn)	-0.1	23.8*	3.1
C[C@H]1CN([C@@H](C)CO)C(=O)c2cccc(NC(=O)c3ccc(-c4nccs4)cc3)c2O[C@H]1CN(C)Cc1ccc(C(F)(F)F)cc1	-2.5	-0.5	16.6*
C[C@H]1CN([C@@H](C)CO)C(=O)c2cc(NC(=O)Nc3ccc4c(c3)OCO4)ccc2O[C@@H]1CN(C)C(=O)NC1CCCCC1	0.1	?	15.6*
C[C@H](CO)N1C[C@H](C)[C@@H](CN(C)C(=O)Nc2cccc3ccccc23)Oc2ccc(NC(=O)Nc3cccc4ccccc34)cc2CC1=O	-0.3	3.3	-1.1
CCCn1c(CN2CCN(C(=O)OCC)CC2)nc2cc(NC(C)=O)ccc21	-0.1	8.3	17.5*
O=C([C@H]1[C@H](CO)[C@H]2Cn3c(ccc(-c4ccncc4)c3=O)[C@H]2N1CCC(F)(F)F)N1CCCCC1	-0.4	15.4	-1.5
C(=C(c1ccccc1)c1ccccc1)c1ccccn1	-0.3	54.3*	·
C[C@@H]1CCCCO[C@@H](CN(C)Cc2ccc3c(c2)OCO3)[C@@H](C)CN([C@H](C)CO)C(=O)c2cc(NS(=O)(=O)c3cccs3)ccc2O1	-0.1	-2.3	·
O=C(C[C@H]1CC[C@H]2[C@@H](COC[C@H](O)CN2S(=O)(=O)c2ccccc2)O1)NCc1ccc2c(c1)OCO2	-0.1	-7.0	-0.7
C/C=C/c1cnc2c(c1)C(=O)N([C@H](C)CO)C[C@@H](C)[C@@H](CN(C)C(=O)Nc1ccccc1F)O2	-0.1	30.2*	-6.8
C[C@H]1CCCCO[C@H](CN(C)C(=O)Nc2ccc3c(c2)OCO3)[C@@H](C)CN([C@@H](C)CO)C(=O)c2cc(NC(=O)Cc3ccccc3)ccc2O1	-0.2	27.1*	·
CCCCC[C@@H](C)N1C[C@@H](COCc2ccccc2)Oc2cc(N3CCC[C@H]3CO)ccc2S1(=O)=O	-0.2	-8.2	1.3
Cc1cccn2c(=O)c(/C=N/O)c(NCc3ccccc3)nc12	·	-1.5	-1.9
CCCCCCCC(=O)O	·	?	-1.3
O=C(NC[C@@H]1N[C@@H](CO)[C@H]1c1ccc(C2=CCCCC2)cc1)c1ccccc1	0.1	-29.9	·
COC(=O)C1=C(C)N(Cc2ccccc2C(F)(F)F)C(=NCc2ccc(OC)cc2)NC1c1ccc(Cl)cc1 (stereo not drawn)	-0.2	-3.0	13.3
CC(C)NC(=O)Nc1ccc2c(c1)CC(=O)N([C@H](C)CO)C[C@@H](C)[C@H](CN(C)Cc1ccc(Oc3ccccc3)cc1)O2	44.5*	-0.5	0.7
C[C@@H]1CN([C@@H](C)CO)C(=O)Cc2cc(NC(=O)Nc3ccc(C(F)(F)F)cc3)ccc2O[C@H]1CN(C)Cc1ccc(Oc2ccccc2)cc1	19.0	14.5	·
COc1ccc(NC(=O)Nc2cccc3c2O[C@@H](CN(C)Cc2ccc(C(=O)Nc4ccccc4N)cc2)[C@@H](C)CN([C@H](C)CO)C3=O)cc1	-2.0	-9.7	3.7
